14 molecules from ChEMBL document CHEMBL1799915, “Antitubercular chromones and flavonoids from Pisonia aculeata” (2011) can be followed below.

In brackets after ≈: the same amount, converted by molar mass.

The subject of this assay is Mycobacterium tuberculosis. In words: Antitubercular activity against Mycobacterium tuberculosis H37Rv after 2 weeks by agar plate assay. It counts as functional. Particulars: 336 h. In outline:
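Inoculum from colonies suspended in 7H9 broth, adjusted to McFarland no. 1, then diluted; 33 μL spotted per quadrant. Incubated 35 °C, 10% CO2. MIC = lowest concentration giving complete growth inhibition, read by eye.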
In general, MIC refers to the lowest concentration that inhibits growth of the organism. High values mean a less susceptible organism, low ones a more susceptible organism. Take `Cc1c(O)c(C)c2c(c1O)C(=O)C[C@@H](c1ccccc1O)O2`: 20 µg/mL (≈ 66.6 µM) was the least that counted as inhibitory (MIC). `COc1cc(/C=C/C(=O)NC[C@H](O)c2ccc(O)cc2)ccc1O` registered an MIC of 50 µg/mL (≈ 152 µM).

Consider `COc1c(O)cc2c(c1O)C(=O)C[C@@H](c1ccccc1)O2` [DIHYDROOROXYLIN A], for which the lowest concentration to inhibit growth (MIC) was 50 µg/mL (≈ 175 µM).

`CC[C@@H](CO)NCCN[C@@H](CC)CO` [ETHAMBUTOL] came in with an MIC of 6.25 µg/mL (≈ 30.6 µM).

`COc1cc(O)c2c(=O)cc(C)oc2c1` [EUGENIN] gave a minimum inhibitory concentration (MIC) of 103 µg/mL (≈ 500 µM). Regarding `Cc1c(O)c(C)c2occc(=O)c2c1O` [LEPTORUMOL], the minimal inhibitory concentration (MIC) worked out at 82.9 µg/mL (≈ 402 µM). For `Cc1cc(=O)c2c(O)cc(O)cc2o1` [NOREUGENIN] the value was 110 µg/mL (≈ 572 µM). For `COc1c(O)c(C)c2occ(-c3ccccc3O)c(=O)c2c1O` [PISONIANONE], the MIC was at least 175 µg/mL. The molecule `COc1cc2occc(=O)c2c(O)c1OC` [PISONIN A] yielded an MIC of at least 100 µg/mL. `COc1c(O)cc2oc(C)cc(=O)c2c1O` [PISONIN B] registered an MIC of 25 µg/mL (≈ 113 µM).

`COc1c(O)cc2occc(=O)c2c1O` [PISONIN C]: inhibition of growth (MIC) required 80 µg/mL (≈ 384 µM).

Take `O=c1ccoc2cc3c(c(O)c12)OCO3` [PISONIN D]: the MIC is at least 236 µg/mL. On to `Cc1cc(=O)c2c(O)c3c(cc2o1)OCO3` [PISONIN E], for which the MIC is at least 190 µg/mL.

`Cc1c(O)cc(O)c2c1O[C@H](c1ccccc1O)CC2=O` [PISONIVANONE] registered an MIC of 12.5 µg/mL (≈ 43.7 µM).
